Results taken from ChEMBL document CHEMBL2321694, “Novel 3-hydroxy vinylboronates influence sphingolipid metabolism, cause apoptosis in Jurkat cells and prevent tumor development in nude mice” (Bioorg Med Chem Lett, 2013).
Activity calls are given as the source filed them. No cut-off for these calls is given here.

Experiments:
[1] = test system: HT-29; test: Cytotoxicity against human HT-29 cells assessed as cell survival after 72 hrs by MTT assay; format: functional, cell-based
Summary of the method: (§1)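 Cells at 1 × 10^6 cells/ml were plated in RPMI 1640 without FCS; adherent lines (HT-29, ARH-77, Melanoma-624) were left overnight to attach first. Compound was added and MTT read after 72 h incubation at 37 °C, 5% CO2; IC50 derived.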

[2] = test system: ARH-77; test: Cytotoxicity against human ARH77 cells assessed as cell survival after 72 hrs by MTT assay; format: functional, cell-based; summary of the method: as §1
[3] = Cytotoxicity against human Melanoma-624 cells assessed as cell survival after 72 hrs by MTT assay; format: functional, cell-based; details: Homo sapiens, 624, 72 h; summary of the method: as §1
[4] = test system: Mus musculus; test: Toxicity in nude mouse xenografted with human HT-29 cells assessed as adverse effect at 50 mg/kg, ip up to day 50; format: organism-based; design: dose 50 mg/kg, route intraperitoneal; details: in vivo
Summary of the method: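 HT-29 xenograft (1 × 10^6 cells sc) in female nude mice dosed ip once daily for 3 weeks (15 injections) in cremophor/ethanol/water (10:10:80), followed to day 50; general health checked daily by weighing and clinical examination.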

[5] = test system: Jurkat; test: Reduction of sphingomyelin synthesis in fluorescent Bodipy-12-ceramide-treated human Jurkat cells administered 30 mins prior to Bodipy-12-ceramide addition measured after 72 hrs by HPLC analysis in presence of 10% FCS; format: functional, cell-based
Summary of the method: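 Jurkat cells (0.75 × 10^6 cells/ml) in medium with 10% FCS received compound or vehicle (0.1% DMSO); 30 min later 0.25 μM Bodipy-12-ceramide was added. After 72 h, lipids were extracted with dichloromethane/methanol, and ceramide and sphingomyelin percentages were quantified by C18 HPLC with fluorescence detection (Ex 505, Em 530 nm). Mean ± s.d., t test versus vehicle.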

[6] = test system: Jurkat; test: Cytotoxicity against human Jurkat cells assessed as cell survival after 72 hrs by MTT assay in presence of 10% FCS; format: functional, cell-based
Summary of the method: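 Jurkat MTT viability run in RPMI 1640 with 10% FCS, 72 h incubation with compound at 37 °C, 5% CO2; IC50 derived.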

[7] = test system: HT-29; test: Antitumor activity against human HT-29 cells xenografted in nude mouse assessed as tumor growth inhibition at 50 mg/kg, ip measured after 33 days; format: functional, organism-based; design: dose 50 mg/kg
Summary of the method: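 Female nude mice 5–6 weeks old (SPF, ~22 °C, 12-h light–dark) injected sc with 1 × 10^6 HT-29 cells, randomized same day to 50 mg/kg (n=5) or vehicle cremophor/ethanol/water (10:10:80) (n=6). Once-daily ip injections for 3 weeks (15 injections), then 4 weeks follow-up; read-out was percentage of tumor-free mice over time.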

[8] = test system: HT-29; test: Antitumor activity against human HT-29 cells xenografted in nude mouse assessed as tumor growth inhibition at 50 mg/kg, ip measured up to day 33; format: functional, organism-based; design: dose 50 mg/kg
[9] = test system: Jurkat; test: Cell cycle arrest at human Jurkat cells assessed as accumulation at sub G1 phase at 100 uM after 24 hrs by propidium iodide staining-based FACS flow cytometric analysis relative to control; format: functional
Summary of the method: (§2)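 Jurkat cells at 1 × 10^6 cells/ml were exposed to compound or vehicle (0.2% DMSO) for 24 h. They were then fixed in cold 70% ethanol, and RNAse (50 μg/ml) and PI were added in PBS. Cell-cycle distribution, including sub-G1, was read by flow cytometry. Data are mean ± s.d., with t test versus naïve control.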

[10] = test system: Jurkat; test: Cytotoxicity against human Jurkat cells assessed as cell survival after 72 hrs by MTT assay; format: functional, cell-based; summary of the method: as §1
[11] = test system: Jurkat; test: Induction of apoptosis in human Jurkat cells assessed as increase in apoptotic cells at 100 uM after 24 hrs by annexin V-propidium iodide staining-based FACS flow cytometric analysis (reference value: 11.99%); format: functional
[12] = test system: Jurkat; test: Cell cycle arrest at human Jurkat cells assessed as accumulation at sub G1 phase at 20 to 50 uM after 24 hrs by propidium iodide staining-based FACS flow cytometric analysis; format: functional; details: 100 uM, in the assay text read “100 uM” for “20 to 50 uM”; summary of the method: as §2
[13] = Homo sapiens, HT-29, 72 h, read-out: IC50
[14] = Homo sapiens, ARH-77, 72 h, read-out: IC50

| Compound | IC50 [1, 13] [µM] | IC50 [2, 14] [µM] | other results |
| --- | --- | --- | --- |
| CCC/C(=C\B1OC(C)(C)C(C)(C)O1)C(O)(c1ccccc1)C1CC1 (stereo unspecified) | 83.9 | 55.2 |  |
| CCC/C(=C\B1OC(C)(C)C(C)(C)O1)C1(O)CCCc2ccccc21 (stereo unspecified) | 86.8 | 64.9 |  |
| CCCCCCCC/C(=C\B1OC(C)(C)C(C)(C)O1)C(O)(c1ccccc1)C1CC1 (stereo unspecified) | 18.3 | 6.36 | IC50 [3]: 32.3 µM; Activity [4]: Non-toxic; Activity [5]: Dose-dependent effect; IC50 [6]: 84 µM; TGI [7]: inactive; TGI [8]: Active; fold change (FC) [9]: >2; IC50 [10]: 16.3 µM; Activity [11]: 15.22%; Activity [12]: Active |
| CCCCC/C(=C\B1OC(C)(C)C(C)(C)O1)C(O)(c1ccccc1)C1CC1 (stereo unspecified) |  | 10.4 | IC50 ([1]; ht-29): Not Active |
| CCCCCCC(C)(O)/C(=C/B1OC(C)(C)C(C)(C)O1)CCC (stereo unspecified) | 57.2 | 33.9 |  |
| CCCCCCCC/C(=C\B1OC(C)(C)C(C)(C)O1)C(C)(O)CCCCCC (stereo unspecified) | > 100 | 79.1 |  |
| CCC/C(=C\B1OC(C)(C)C(C)(C)O1)C(O)c1ccccc1 (stereo unspecified) | > 100 |  | IC50 ([2]; arh-77): Not Active |
| CCCCC(C)(O)/C(=C/B1OC(C)(C)C(C)(C)O1)CCC (stereo unspecified) | 69.6 | 54.6 |  |
